Test results from ChEMBL document CHEMBL1155233, “Structure mechanism insights and the role of nitric oxide donation guide the development of oxadiazole-2-oxides as therapeutic agents against schistosomiasis” (J Med Chem, 2009).
≈ marks a conversion by molar mass, not a printed value. Calls of active or inactive are those of the source. The rule behind the calls is not given here.

What was measured:
Schistosoma mansoni [1] = test: Antischistosomal activity against Schistosoma mansoni assessed as induction of parasite sluggish movement after 16 hrs; assay type: functional, organism-based
How it was run: (§1)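 Cultured ex vivo worms were exposed to 10 μM compound. Worm effects were scored by visual examination at time points over a 72 h time-course.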

Schistosoma mansoni [2] = test: Antischistosomal activity against Schistosoma mansoni assessed as induction of parasite mortality after 72 hrs; assay type: functional; set-up: concentration or dose not given beside the values; how it was run: as §1
Schistosoma mansoni [3] = test: Antischistosomal activity against Schistosoma mansoni assessed as induction of parasite mortality after 8 hrs; assay type: functional; set-up: concentration or dose not given beside the values; how it was run: as §1
Schistosoma mansoni [4] = test: Antischistosomal activity against Schistosoma mansoni assessed as parasite killing after 2 hrs; assay type: functional, organism-based; how it was run: as §1
[5] = Induction of nitric oxide release at 10 uM in presence of Schistosoma mansoni recombinant TGR; assay type: functional
[6] = Induction of nitric oxide release at 10 uM in presence of Schistosoma mansoni recombinant TGR and NADPH; assay type: functional
[7] = Induction of nitric oxide release at 10 uM in presence of cysteine; assay type: physicochemical
[8] = molecular target: T1, Glutathione reductase, mitochondrial (Homo sapiens, UniProt P00390); test: Inhibition of human recombinant GR after 15 mins in presence of NADPH
T1 sequence (P00390 whole entry): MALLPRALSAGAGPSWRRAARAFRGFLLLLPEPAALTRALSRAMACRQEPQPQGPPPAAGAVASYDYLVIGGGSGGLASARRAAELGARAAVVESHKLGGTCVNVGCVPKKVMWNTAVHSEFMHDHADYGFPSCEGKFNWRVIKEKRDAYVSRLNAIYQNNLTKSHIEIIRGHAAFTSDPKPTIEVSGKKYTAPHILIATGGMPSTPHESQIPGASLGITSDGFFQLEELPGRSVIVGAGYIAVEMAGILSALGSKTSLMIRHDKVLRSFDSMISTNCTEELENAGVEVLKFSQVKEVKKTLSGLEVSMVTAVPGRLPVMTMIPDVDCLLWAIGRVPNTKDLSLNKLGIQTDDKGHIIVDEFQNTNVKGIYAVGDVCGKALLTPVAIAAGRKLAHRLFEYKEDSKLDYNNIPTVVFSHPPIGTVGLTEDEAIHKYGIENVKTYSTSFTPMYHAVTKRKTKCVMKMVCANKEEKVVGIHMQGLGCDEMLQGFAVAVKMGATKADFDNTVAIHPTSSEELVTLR

Schistosoma mansoni [9] = test: Antischistosomal activity against Schistosoma mansoni assessed as induction of parasite mortality after 24 hrs; assay type: functional; set-up: concentration or dose not given beside the values; how it was run: as §1
Schistosoma mansoni [10] = test: Antischistosomal activity against Schistosoma mansoni assessed as induction of parasite mortality after 48 hrs; assay type: functional; set-up: concentration or dose not given beside the values; how it was run: as §1
[11] = molecular target: T2, Thioredoxin reductase 1, cytoplasmic (Rattus norvegicus, UniProt O89049); test: Inhibition of rat recombinant TrxR1 after 10 mins
T2 sequence (O89049 whole entry): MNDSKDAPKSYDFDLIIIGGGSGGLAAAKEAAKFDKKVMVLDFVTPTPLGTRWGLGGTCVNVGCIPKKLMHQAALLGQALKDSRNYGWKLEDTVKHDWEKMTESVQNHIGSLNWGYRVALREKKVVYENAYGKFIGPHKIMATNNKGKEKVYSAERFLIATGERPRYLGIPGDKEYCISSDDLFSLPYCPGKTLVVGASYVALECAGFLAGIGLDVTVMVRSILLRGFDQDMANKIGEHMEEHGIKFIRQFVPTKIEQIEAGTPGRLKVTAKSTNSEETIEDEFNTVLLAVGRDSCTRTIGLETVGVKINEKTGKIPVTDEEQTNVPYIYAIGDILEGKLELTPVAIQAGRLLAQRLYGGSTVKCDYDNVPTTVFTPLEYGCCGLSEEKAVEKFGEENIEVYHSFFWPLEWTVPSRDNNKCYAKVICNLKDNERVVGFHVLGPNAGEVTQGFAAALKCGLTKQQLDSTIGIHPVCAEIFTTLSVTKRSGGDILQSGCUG

Schistosoma mansoni [12] = test: Antischistosomal activity against Schistosoma mansoni assessed as parasite killing after 4 hrs; assay type: functional; how it was run: as §1
Schistosoma mansoni [13] = test: Antischistosomal activity against Schistosoma mansoni assessed as induction of parasite curling after 4 hrs; assay type: functional, organism-based; how it was run: as §1
[14] = Reactivity with cysteine at 0.1 mM in 0.1M phosphate buffer assessed as amount of compound unreacted by HPLC
Schistosoma mansoni [15] = test: Antischistosomal activity against Schistosoma mansoni assessed as induction of parasite sluggish movement after 4 hrs; assay type: functional, organism-based; how it was run: as §1
Schistosoma mansoni [16] = test: Antischistosomal activity against Schistosoma mansoni assessed as induction of parasite mortality after 16 hrs; assay type: functional; set-up: concentration or dose not given beside the values; how it was run: as §1
Schistosoma mansoni [17] = test: Antischistosomal activity against Schistosoma mansoni assessed as induction of parasite sluggish movement after 8 hrs; assay type: functional, organism-based; how it was run: as §1
[18] = Metabolic stability in human liver microsomes assessed as compound remaining over 60 mins in absence of NADPH; assay type: ADME, Microsome; details: read-out: Stability
hERG (KCNH2) = hERG (KCNH2) (Homo sapiens, UniProt Q12809); test: Inhibition of human ERG expressed in HEK293 cells at 10 uM by fast patch clamp method; details: HEK293 cells expressing human ERG
[19] = Distribution coefficient, log D of the compound; details: octanol/water
[20] = Metabolic stability in human liver microsomes assessed as compound remaining over 60 mins in presence of NADPH; assay type: ADME, Microsome; details: read-out: Stability
Caco-2 [21] = test: Apparent permeability from basolateral to apical side of human Caco-2 cells
[22] = Solubility by quantitative nitrogen detection based method
Caco-2 [23] = test: Apparent permeability from apical to basolateral side of human Caco-2 cells
[24] = molecular target: T3, Thioredoxin glutathione reductase (Schistosoma mansoni, UniProt Q962Y6); test: Inhibition of Schistosoma mansoni TGR
T3 sequence (Q962Y6 whole entry): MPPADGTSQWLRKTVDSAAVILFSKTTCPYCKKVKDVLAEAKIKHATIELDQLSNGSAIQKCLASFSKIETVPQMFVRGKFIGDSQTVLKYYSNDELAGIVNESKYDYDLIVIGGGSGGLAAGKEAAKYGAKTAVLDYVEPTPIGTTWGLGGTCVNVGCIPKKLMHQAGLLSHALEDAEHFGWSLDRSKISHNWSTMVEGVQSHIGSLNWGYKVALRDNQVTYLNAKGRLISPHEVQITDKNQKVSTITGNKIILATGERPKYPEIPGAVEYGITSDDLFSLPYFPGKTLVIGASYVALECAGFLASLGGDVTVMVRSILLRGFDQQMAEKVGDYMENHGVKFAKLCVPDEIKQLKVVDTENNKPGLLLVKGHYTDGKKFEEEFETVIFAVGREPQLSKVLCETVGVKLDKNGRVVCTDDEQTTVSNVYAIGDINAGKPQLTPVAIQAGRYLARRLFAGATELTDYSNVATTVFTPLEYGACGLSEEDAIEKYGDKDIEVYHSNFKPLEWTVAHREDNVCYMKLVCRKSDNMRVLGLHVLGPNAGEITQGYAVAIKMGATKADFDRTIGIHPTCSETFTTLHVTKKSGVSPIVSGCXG

Sequence of hERG (KCNH2) (Q12809 whole entry): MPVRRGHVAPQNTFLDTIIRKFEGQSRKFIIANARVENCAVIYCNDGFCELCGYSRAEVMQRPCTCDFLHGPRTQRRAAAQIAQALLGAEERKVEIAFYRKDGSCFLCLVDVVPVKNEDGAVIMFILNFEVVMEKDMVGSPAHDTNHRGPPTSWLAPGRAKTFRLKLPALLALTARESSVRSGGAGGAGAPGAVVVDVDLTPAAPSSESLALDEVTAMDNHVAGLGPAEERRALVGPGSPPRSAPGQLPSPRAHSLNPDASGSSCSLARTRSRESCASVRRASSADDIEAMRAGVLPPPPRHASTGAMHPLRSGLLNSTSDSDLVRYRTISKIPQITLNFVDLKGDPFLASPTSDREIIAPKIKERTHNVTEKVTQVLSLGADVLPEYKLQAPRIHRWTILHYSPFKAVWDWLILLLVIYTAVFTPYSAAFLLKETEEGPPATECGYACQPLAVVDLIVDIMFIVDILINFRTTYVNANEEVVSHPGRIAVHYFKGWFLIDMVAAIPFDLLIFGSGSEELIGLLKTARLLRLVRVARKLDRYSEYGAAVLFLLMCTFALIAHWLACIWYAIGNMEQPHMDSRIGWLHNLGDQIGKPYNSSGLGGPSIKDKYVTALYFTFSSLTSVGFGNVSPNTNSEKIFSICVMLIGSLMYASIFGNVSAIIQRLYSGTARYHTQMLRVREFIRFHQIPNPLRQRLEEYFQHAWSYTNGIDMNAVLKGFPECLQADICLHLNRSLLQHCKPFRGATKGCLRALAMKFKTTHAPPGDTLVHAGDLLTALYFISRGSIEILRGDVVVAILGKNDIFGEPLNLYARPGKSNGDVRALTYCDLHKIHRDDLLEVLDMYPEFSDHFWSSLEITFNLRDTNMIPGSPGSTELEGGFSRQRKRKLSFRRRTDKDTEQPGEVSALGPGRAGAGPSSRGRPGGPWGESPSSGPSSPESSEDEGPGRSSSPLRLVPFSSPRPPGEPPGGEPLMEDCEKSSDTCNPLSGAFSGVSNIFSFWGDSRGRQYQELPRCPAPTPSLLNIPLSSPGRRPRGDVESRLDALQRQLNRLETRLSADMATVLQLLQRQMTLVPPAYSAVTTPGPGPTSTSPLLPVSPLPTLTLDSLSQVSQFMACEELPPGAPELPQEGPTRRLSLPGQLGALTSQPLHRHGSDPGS

| SMILES | Activity (Schistosoma mansoni [1]) | Activity (Schistosoma mansoni [2]) | Activity (Schistosoma mansoni [3]) | Activity (Schistosoma mansoni [4]) | Activity [5] [%] | Activity [6] [%] | Activity [7] [%] | IC50 [8] [µM] | Activity (Schistosoma mansoni [9]) | Activity (Schistosoma mansoni [10]) | IC50 [11] [µM] | Activity (Schistosoma mansoni [12]) | Activity [14] | Activity (Schistosoma mansoni [16]) | other results |
| --- | --- | --- | --- | --- | --- | --- | --- | --- | --- | --- | --- | --- | --- | --- | --- |
| N#Cc1c(-c2cccc([N+](=O)[O-])c2)no[n+]1[O-] | Active | 21% | inactive | inactive | 2 | 16 | 72 | > 50 | 10% | 15% | 150 | inactive |  |  |  |
| N#Cc1c(-c2ccc(Cl)cc2)no[n+]1[O-] | Active | 100% | inactive | inactive | 2 | 16 | 61 | > 50 | 42% | 60% | > 400 | inactive |  |  |  |
| N#Cc1c(-c2ccccc2)no[n+]1[O-] [FUROXAN] |  |  |  | inactive | 1.5 | 15 |  |  |  |  |  |  | Active |  | Activity (Schistosoma mansoni [13]): Active |
| N#Cc1c(-c2cccc(Cl)c2)no[n+]1[O-] |  | 100% | 15% | inactive | 1 | 12 | 50 | 35.7 | 64% | 80% | < 12.5 |  |  | 20% | Activity (Schistosoma mansoni [15]): Active |
| N#Cc1c(-c2ccc(-c3ccccc3)cc2)no[n+]1[O-] | Active | 45% |  | inactive |  |  |  |  | Active | 40% |  | inactive |  |  | Activity (Schistosoma mansoni [17]): Active |
| COc1cc(-c2no[n+]([O-])c2C#N)cc(OC)c1OC | Active | 75% | 7% | inactive | < 1 | 8 | 20 | > 50 | 40% | 70% | 150 | inactive |  |  |  |
| N#Cc1c(-c2csc(-c3no[n+]([O-])c3C#N)c2)no[n+]1[O-] |  |  |  | inactive |  |  |  |  |  |  |  |  |  |  | remaining at 1 h [18]: 52% |
| N#Cc1c(-c2cc(F)cc(-c3no[n+]([O-])c3C#N)c2)no[n+]1[O-] |  |  |  | inactive |  |  |  |  | 78% | 100% |  | inactive | Active | 55% | inhibition at 10 µM (hERG (KCNH2)): 29.4%; logD [19]: 2.91; remaining at 1 h [20]: 20%; Papp (Caco-2 [21]): 2.7 ×10⁻⁶ cm/s; remaining at 1 h [18]: 51%; solubility [22]: 89.1 µM (≈ 28 µg/mL); Papp (Caco-2 [23]): 7.9 ×10⁻⁶ cm/s |
| N#Cc1c(-c2ccc(O)cc2)no[n+]1[O-] |  | 100% |  | inactive |  |  |  | > 50 | 40% | 60% | > 400 | inactive |  | 15% | Activity (Schistosoma mansoni [17]): Active |
| N#Cc1c(-c2cccs2)no[n+]1[O-] |  | 100% |  | inactive | 1 | 2 | 20 |  | 25% | 100% |  | inactive |  | 25% | inhibition at 10 µM (hERG (KCNH2)): 3.4%; remaining at 1 h [20]: 1%; Papp (Caco-2 [21]): 9 ×10⁻⁶ cm/s; remaining at 1 h [18]: 64%; IC50 [24]: 3.5 µM; solubility [22]: 240 µM (≈ 46.4 µg/mL) |
| O=C(c1cccs1)c1no[n+]([O-])c1C(=O)c1cccs1 |  | inactive | inactive | inactive |  |  |  |  | inactive | inactive |  | inactive | Active | inactive | IC50 [24]: 0.04 µM |
| N#Cc1c(-c2cccc(-c3no[n+]([O-])c3C#N)c2)no[n+]1[O-] |  |  | 45% | inactive |  |  |  | > 50 | 100% | 100% | 150 |  |  | 60% | inhibition at 10 µM (hERG (KCNH2)): 7.8%; Activity (Schistosoma mansoni [13]): Active; solubility [22]: 5 µM (≈ 1.48 µg/mL) |
| N#Cc1c(C(=O)c2cccs2)no[n+]1[O-] |  | inactive | inactive | inactive |  |  |  |  | inactive | inactive |  | inactive | Active | inactive | IC50 [24]: 0.063 µM |
